Published values of several laboratories.
Compare with care: the assays were run in different laboratories.
Organism: Plasmodium falciparum
Observed: parasite growth
Technique: SYBR Green

Structure (SMILES) | strain | tested at | time | setting | endpoint | value
O=C(/C=C/c1cn(Cc2cn(-c3ccnc4cc(Cl)ccc34)nn2)c2ccccc12)c1ccccc1Br | 3D7 | 10 µM | – | blood stage | inhibition | 47.4%
O=C1C(NCCc2c[nH]c3ccccc23)=CC2=NCCc3c[nH]c1c32 | DD2 | – | – | blood stage | IC50 | 598 nM
O=C(/C=C/c1cn(Cc2cn(-c3ccnc4cc(Cl)ccc34)nn2)c2ccccc12)c1ccccc1[N+](=O)[O-] | 3D7 | 5 µM | – | blood stage | inhibition | -5.03%
O=C1c2[nH]cc3c2C(=NCC3)c2c(-c3ccc(O)cc3)c[nH]c21 | W2 | – | – | blood stage | IC50 | 4540 nM
COCC(=O)N1CCCC(C(=O)NCc2nc(-c3ccccc3)cs2)C1 (racemic) | DD2 | – | 72 h | blood stage | EC50 | 140 to 190 nM
O=C(/C=C/c1cn(Cc2cn(-c3ccnc4cc(Cl)ccc34)nn2)c2ccccc12)c1ccc(Br)cc1 | 3D7 | 5 µM | – | blood stage | inhibition | 12.9%
O=C1C(O)=C([C@H]2CC[C@H](c3ccc(Cl)cc3)CC2)C(=O)c2ccccc21 | – | – | 72 h | – | EC50 | 0.86 nM
NC1=CC2=NCCc3c[nH]c(c32)C1=O | W2 | – | – | blood stage | IC50 | 294 nM
CCN(CC)CCCC(C)Nc1ccnc2cc(Cl)ccc12 (stereo not shown) | 3D7 | – | 96 h | blood stage | IC50 | 4.8 nM
COC(CNC1=CC2=NCCc3c[nH]c(c32)C1=O)c1c[nH]c2ccccc12 (stereo not shown) | W2 | – | – | blood stage | IC50 | 1120 nM
O=C(/C=C/c1cn(Cc2cn(-c3ccnc4cc(Cl)ccc34)nn2)c2ccccc12)c1cccc([N+](=O)[O-])c1 | 3D7 | 5 µM | – | blood stage | inhibition | 4.82%
COCC(=O)N1CCC[C@H](C(=O)NCc2nc(-c3cccnc3)cs2)C1 | DD2 | – | 72 h | blood stage | EC50 | 92 nM
COC1=CC2=[N+](C)CCc3c[nH]c(c32)C1=O | W2 | – | – | blood stage | IC50 | 1520 nM
CCOC(=O)C1=C(C)NC2=C(C(=O)OC(c3ccc(OC)c(OC)c3)C2)C1c1ccccc1C (mixture of isomers) | 3D7 | – | – | blood stage | EC50 | 40 to 190 nM
Cn1cc2c3c1C(=O)C(NCCc1ccc(O)cc1)=CC3=NCC2 | W2 | – | – | blood stage | IC50 | 5010 nM
O=C(/C=C/c1cn(Cc2cn(-c3ccnc4cc(Cl)ccc34)nn2)c2ccccc12)c1ccccc1 | 3D7 | 5 µM | – | blood stage | inhibition | -3.08%
CCN(CC)CCCC(C)Nc1ccnc2cc(Cl)ccc12 (stereo not shown) | D6 | – | 72 h | blood stage | IC50 | 6.57 nM
COCC(=O)N1CCC[C@H](C(=O)NCc2nc(-c3ccc(C)cc3)cs2)C1 | DD2 | – | 72 h | blood stage | EC50 | 15 nM
COc1ccccc1C(=O)/C=C/c1cn(Cc2cn(-c3ccnc4cc(Cl)ccc34)nn2)c2ccccc12 | – | – | – | drug-resistant strain, blood stage | IC50 | 3500 nM
